Laboratory results published in ChEMBL document CHEMBL4382255, “Design, synthesis and activity of Mnk1 and Mnk2 selective inhibitors containing thieno[2,3-d]pyrimidine scaffold” (Eur J Med Chem, 2019).
Active and inactive are the calls of the source. Unless noted, the rule behind the calls is not given here.

Assays:
Mus musculus [1] = organism: Mus musculus; assay: Inhibition of MNK in mouse 3T3L1 cells assessed as reduction of eIF4E phosphorylation at 3 uM after 2 hrs by Western blot analysis; assay type: cell-based
Summary of the method: (§1)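 Mouse 3T3-L1 pre-adipocytes (DMEM high glucose, 10% heat-inactivated FBS, 37 °C, 5% CO₂) treated 2 h with compounds at 3 μM or lower concentrations down to 0.1 μM final; DMSO vehicle 0.03-0.05% final. RIPA lysates cleared, equal protein resolved by SDS-PAGE, immunoblotted for P-eIF4E and total eIF4E, fluorescent secondary detection.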

3T3-L1 = assay: Effect on total eIF4E protein level in mouse 3T3L1 cells at 3 uM after 2 hrs by Western blot analysis; assay type: ADME, cell-based; conditions: 3t3-l1, 2 h; summary of the method: as §1
Mus musculus [2] = organism: Mus musculus; assay: Inhibition of MNK in mouse 3T3L1 cells assessed as reduction of eIF4E phosphorylation at 0.1 uM after 2 hrs by Western blot analysis; assay type: cell-based; summary of the method: as §1
Mus musculus [3] = organism: Mus musculus; assay: Inhibition of mTORC2 in mouse 3T3L1 cells assessed as reduction in PKB phosphorylation at Ser473 residue at 0.1 to 5 uM after 2 hrs by Western blot analysis; assay type: cell-based
Summary of the method: (§2)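 3T3-L1 cells treated 2 h with inhibitor at indicated concentrations (DMSO <0.05% v/v). RIPA lysates, equal protein by Bradford, SDS-PAGE and western blot with phospho-specific antibodies (ERK, RSK, PKB Ser473, 4E-BP1, rpS6); fluorescent secondary imaging. Quantified from three independent experiments, SEM error bars.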

Mus musculus [4] = organism: Mus musculus; assay: Inhibition of mTORC1 in mouse 3T3L1 cells assessed as reduction in rpS6 phosphorylation at Ser240/244 residues at 0.1 to 5 uM after 2 hrs by Western blot analysis; assay type: cell-based; summary of the method: as §2
Mus musculus [5] = organism: Mus musculus; assay: Inhibition of mTORC1 in mouse 3T3L1 cells assessed as reduction in 4EBP1 at Ser65 residue phosphorylation at 0.1 to 5 uM after 2 hrs by Western blot analysis; assay type: cell-based; summary of the method: as §2
[6] = target: Mitogen-activated protein kinase 1 and 3 (ERK2 and ERK1) (Mus musculus) (UniProt P63085+Q63844); assay: Inhibition of ERK1/2 phosphorylation at Thr202/Tyr204 residues in mouse 3T3L1 cells at 0.1 to 5 uM after 2 hrs by Western blot analysis; assay type: cell-based; summary of the method: as §2
Chain of Mitogen-activated protein kinase 1 and 3 (ERK2 and ERK1) (Mus musculus) (P63085 whole entry, looked up): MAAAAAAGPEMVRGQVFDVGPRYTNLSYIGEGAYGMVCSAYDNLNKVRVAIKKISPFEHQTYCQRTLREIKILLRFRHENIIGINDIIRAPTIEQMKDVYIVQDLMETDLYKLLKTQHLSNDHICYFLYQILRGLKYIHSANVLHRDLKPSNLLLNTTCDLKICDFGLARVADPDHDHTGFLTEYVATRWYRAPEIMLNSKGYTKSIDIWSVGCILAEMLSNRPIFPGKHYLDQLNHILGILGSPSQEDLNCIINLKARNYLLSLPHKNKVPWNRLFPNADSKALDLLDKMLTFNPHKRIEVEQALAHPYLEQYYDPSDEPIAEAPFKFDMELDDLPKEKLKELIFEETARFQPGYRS
Chain of Mitogen-activated protein kinase 1 and 3 (ERK2 and ERK1) (Mus musculus) (Q63844 whole entry, looked up): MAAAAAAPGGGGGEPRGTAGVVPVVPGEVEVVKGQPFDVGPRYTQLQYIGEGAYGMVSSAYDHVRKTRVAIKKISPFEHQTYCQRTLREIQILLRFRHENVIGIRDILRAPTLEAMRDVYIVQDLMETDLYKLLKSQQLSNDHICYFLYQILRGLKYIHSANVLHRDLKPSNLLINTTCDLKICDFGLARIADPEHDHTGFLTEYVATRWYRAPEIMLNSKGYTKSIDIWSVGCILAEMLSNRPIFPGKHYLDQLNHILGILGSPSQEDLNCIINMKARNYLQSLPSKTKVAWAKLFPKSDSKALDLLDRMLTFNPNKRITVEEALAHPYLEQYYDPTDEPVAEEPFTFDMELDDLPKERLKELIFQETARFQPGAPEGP

Mus musculus [7] = organism: Mus musculus; assay: Inhibition of ERK signalling in mouse 3T3L1 cells assessed as reduction in RSK phosphorylation at […] residue at 0.1 to 5 uM after 2 hrs by Western blot analysis; assay type: cell-based; summary of the method: as §2
[8] = target: MAP kinase-interacting serine/threonine-protein kinase 1 (Mus musculus) (UniProt O08605); assay: Inhibition of MNK1 in C57BL/6J mouse embryonic fibroblasts assessed as decrease in eIF4E phosphorylation at 5 uM after 2 hrs by Western blot analysis
Chain of MAP kinase-interacting serine/threonine-protein kinase 1 (Mus musculus) (O08605 whole entry, the tested form may be a part): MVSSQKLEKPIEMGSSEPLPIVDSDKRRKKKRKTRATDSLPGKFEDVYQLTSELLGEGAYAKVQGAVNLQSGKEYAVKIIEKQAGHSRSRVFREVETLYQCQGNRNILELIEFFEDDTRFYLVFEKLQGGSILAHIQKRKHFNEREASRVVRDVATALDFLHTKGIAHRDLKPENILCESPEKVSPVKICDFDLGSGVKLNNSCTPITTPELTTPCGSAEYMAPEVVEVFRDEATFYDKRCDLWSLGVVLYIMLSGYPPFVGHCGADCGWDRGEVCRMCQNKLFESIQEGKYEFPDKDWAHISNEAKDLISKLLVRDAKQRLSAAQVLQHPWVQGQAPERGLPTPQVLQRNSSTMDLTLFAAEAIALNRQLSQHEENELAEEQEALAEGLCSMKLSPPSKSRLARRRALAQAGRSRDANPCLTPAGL
Summary of the method: (§3)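 MEFs from E13.5 C57BL/6J embryos, wild-type, MNK1-KO or MNK2-KO (DMEM, 10% FBS), treated 2 h with inhibitor at indicated concentrations, including a lower-concentration series in MNK1-KO cells; CGP57380 at 50 μM as reference. Lysates analysed by SDS-PAGE/western blot for P-eIF4E; quantified from three independent experiments, SEM.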

[9] = target: MAP kinase-interacting serine/threonine-protein kinase 2 (Mus musculus) (UniProt Q8CDB0); assay: Inhibition of MNK2 in C57BL/6J mouse embryonic fibroblasts assessed as decrease in eIF4E phosphorylation at 5 uM after 2 hrs by Western blot analysis; summary of the method: as §3
Chain of MAP kinase-interacting serine/threonine-protein kinase 2 (Mus musculus) (Q8CDB0 whole entry): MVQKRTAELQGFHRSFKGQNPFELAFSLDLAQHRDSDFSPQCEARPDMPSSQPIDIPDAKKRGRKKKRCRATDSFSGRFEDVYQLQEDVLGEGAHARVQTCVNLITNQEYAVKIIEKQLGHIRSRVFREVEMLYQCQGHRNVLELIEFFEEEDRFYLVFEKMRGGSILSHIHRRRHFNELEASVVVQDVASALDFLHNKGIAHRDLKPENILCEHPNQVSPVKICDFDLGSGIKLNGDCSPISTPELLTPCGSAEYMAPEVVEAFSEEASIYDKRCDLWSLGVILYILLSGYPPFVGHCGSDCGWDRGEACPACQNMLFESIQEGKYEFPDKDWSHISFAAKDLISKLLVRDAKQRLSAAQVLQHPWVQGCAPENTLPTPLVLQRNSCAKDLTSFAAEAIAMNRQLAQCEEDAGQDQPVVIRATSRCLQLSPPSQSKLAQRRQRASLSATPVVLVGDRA

[10] = target: MAP kinase-interacting serine/threonine-protein kinase 1 (Mus musculus) (UniProt O08605); assay: Inhibition of MNK1 in C57BL/6J mouse embryonic fibroblasts assessed as decrease in eIF4E phosphorylation at 0.1 to 0.3 uM after 2 hrs by Western blot analysis relative to control; summary of the method: as §3
[11] = target: MAP kinase-interacting serine/threonine-protein kinase 1 (Mus musculus) (UniProt O08605); assay: Inhibition of MNK1 in MNK2-knockout C57BL/6J mouse embryonic fibroblasts assessed as decrease in eIF4E phosphorylation at 0.3 to 5 uM after 2 hrs by Western blot analysis; summary of the method: as §3
[12] = target: MAP kinase-interacting serine/threonine-protein kinase 1 (Homo sapiens) (UniProt Q9BUB5); assay: Inhibition of GST-fused MNK1a (unknown origin) expressed in HEK293 cells using eIF4E as substrate after 30 mins by Western blot analysis; assay type: cell-based
Chain of MAP kinase-interacting serine/threonine-protein kinase 1 (Homo sapiens) (Q9BUB5 whole entry, looked up, the tested form may be a part): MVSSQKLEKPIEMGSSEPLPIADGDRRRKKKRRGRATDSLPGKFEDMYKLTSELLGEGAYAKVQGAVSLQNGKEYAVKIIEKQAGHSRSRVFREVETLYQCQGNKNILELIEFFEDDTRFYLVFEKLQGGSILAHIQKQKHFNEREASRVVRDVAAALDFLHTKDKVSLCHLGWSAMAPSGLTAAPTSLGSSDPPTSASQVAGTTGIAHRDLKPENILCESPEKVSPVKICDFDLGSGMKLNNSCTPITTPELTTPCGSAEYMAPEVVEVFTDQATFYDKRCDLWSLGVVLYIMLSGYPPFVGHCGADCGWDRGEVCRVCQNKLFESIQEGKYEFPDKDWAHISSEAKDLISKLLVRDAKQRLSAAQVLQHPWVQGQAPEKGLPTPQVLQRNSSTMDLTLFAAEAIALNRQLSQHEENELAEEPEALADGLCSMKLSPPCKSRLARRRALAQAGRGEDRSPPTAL
Summary of the method: (§4)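 GST-MNK1a or GST-MNK2a expressed in transfected HEK293 cells, purified by glutathione pull-down. Incubated in 25 mM Tris-HCl pH 7.5, 50 mM KCl, 2 mM MgCl₂ with 20 µM ATP and 65 ng E. coli-expressed eIF4E, 30 °C, 30 min, ± inhibitor. Stopped with sample buffer; immunoblotted for P-eIF4E Ser209, eIF4E and GST. Conditions pre-set within linear range.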

[13] = target: MAP kinase-interacting serine/threonine-protein kinase 2 (Homo sapiens) (UniProt Q9HBH9); assay: Inhibition of GST-fused MNK2a (unknown origin) expressed in HEK293 cells using eIF4E as substrate after 30 mins by Western blot analysis; assay type: cell-based; summary of the method: as §4
Chain of MAP kinase-interacting serine/threonine-protein kinase 2 (Homo sapiens) (Q9HBH9 whole entry, looked up, the tested form may be a part): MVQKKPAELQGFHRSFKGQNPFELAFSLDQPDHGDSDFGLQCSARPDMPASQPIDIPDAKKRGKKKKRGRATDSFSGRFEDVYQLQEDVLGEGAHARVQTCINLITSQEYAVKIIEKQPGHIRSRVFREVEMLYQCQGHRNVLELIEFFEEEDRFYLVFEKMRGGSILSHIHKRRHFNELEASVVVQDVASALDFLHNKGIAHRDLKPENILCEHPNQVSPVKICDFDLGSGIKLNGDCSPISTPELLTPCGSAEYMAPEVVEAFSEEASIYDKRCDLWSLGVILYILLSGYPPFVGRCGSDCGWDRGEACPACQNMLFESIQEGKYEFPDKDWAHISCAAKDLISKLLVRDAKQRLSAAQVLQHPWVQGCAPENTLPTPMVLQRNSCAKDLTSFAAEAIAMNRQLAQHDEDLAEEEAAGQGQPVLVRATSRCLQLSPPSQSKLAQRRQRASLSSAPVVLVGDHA

[14] = target: T1, MAP kinase-interacting serine/threonine-protein kinase 1/2 (Homo sapiens) (UniProt Q9HBH9+Q9BUB5); assay: Inhibition of MNK in human MDA-MB-231 cells assessed as decrease in eIF4E phosphorylation at 1 uM after 2 hrs by Western blot analysis; assay type: cell-based
Summary of the method: (§5)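 MDA-MB-231 cells treated with inhibitor at indicated concentrations for 2 h, or at 3 μM for times up to 72 h (DMSO vehicle <0.05%). Cells lysed in RIPA buffer; supernatants analysed by SDS-PAGE and western blot for P-eIF4E and total eIF4E. CGP57380 at 30 μM as reference.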

MDA-MB-231 = assay: Antimigratory activity against human MDA-MB-231 cells after 24 hrs by DAPI staining-based Transwell assay; assay type: functional, cell-based
Summary of the method: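 MDA-MB-231 cells pre-treated with inhibitor 60 min, then 3 x 10⁵ cells seeded into 8 μm-pore Transwell inserts pre-coated with 10 μg/ml collagen (collagen as attractant). After 24 h, migrated cells in bottom well stained with DAPI, imaged at ×10 and counted. Triplicate assays, mean ± SEM.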

[15] = target: MAP kinase-interacting serine/threonine-protein kinase 2 (Mus musculus) (UniProt Q8CDB0); assay: Inhibition of MNK2 in MNK1-knockout C57BL/6J mouse embryonic fibroblasts assessed as decrease in eIF4E phosphorylation at 0.5 uM after 2 hrs by Western blot analysis; summary of the method: as §3
[16] = target: MAP kinase-interacting serine/threonine-protein kinase 2 (Mus musculus) (UniProt Q8CDB0); assay: Inhibition of MNK2 in MNK1-knockout C57BL/6J mouse embryonic fibroblasts assessed as decrease in eIF4E phosphorylation at 0.003 to 0.03 uM after 2 hrs by Western blot analysis; summary of the method: as §3
[17] = target: T1, MAP kinase-interacting serine/threonine-protein kinase 1/2 (Homo sapiens); assay: Inhibition of MNK in human MDA-MB-231 cells assessed as decrease in eIF4E phosphorylation at 3 uM up to 72 hrs by Western blot analysis; assay type: cell-based; summary of the method: as §5

SMILES | MNK inhibition (active/not active) (Mus musculus [1]) | Activity (3T3-L1) | further results
Cc1c(C(=O)OCCc2ccccc2)sc2ncnc(Nc3ccc(F)cc3OC(C)C)c12 | Active | Non-Toxic | 
Cc1c(C(=O)NCCc2c[nH]cn2)sc2ncnc(Nc3ccc(F)cc3OC(C)C)c12 | Active | Non-Toxic | inhibition of eIF4E phosphorylation (active/not active) (Mus musculus [2]): inactive
Cc1c(C(=O)N2CCOCC2)sc2ncnc(Nc3ccc(F)cc3OC(C)C)c12 | Active | Non-Toxic | 
COC(=O)c1sc2ncnc(Nc3ccc(F)cc3OC(C)C)c2c1C | inactive |  | 
Cc1c(C(=O)NCCCN(C)C)sc2ncnc(Nc3ccc(F)cc3OC(C)C)c12 | Active |  | 
Cc1c(C(=O)NCC(C)(C)CN(C)C)sc2ncnc(Nc3ccc(F)cc3OC(C)C)c12 | Active | Non-Toxic | inhibition of eIF4E phosphorylation (active/not active) (Mus musculus [2]): inactive
COc1cc(F)ccc1Nc1ncnc2sc(C(=O)NCCCO)c(C)c12 | Active | Non-Toxic | 
COc1cc(F)ccc1Nc1ncnc2sc(C(=O)NCCc3c[nH]cn3)c(C)c12 | Active | Non-Toxic | 
Cc1c(C(=O)OCCO)sc2ncnc(Nc3ccc(F)cc3OC(C)C)c12 | Active |  | 
COc1cc(F)ccc1Nc1ncnc2sc(C(=O)OCCO)c(C)c12 |  | Non-Toxic | 
Cc1c(C(=O)NCCCN(C)C)sc2ncnc(Nc3ccc(F)cc3OC(C)CF)c12 (configuration not stated) | Active | Non-Toxic | inhibition of eIF4E phosphorylation (active/not active) (Mus musculus [2]): Active; inhibition (Mus musculus [3]): inactive; inhibition (Mus musculus [4]): inactive; inhibition (Mus musculus [5]): inactive; inhibition [6]: inactive; inhibition (Mus musculus [7]): inactive; inhibition [8]: 100%; inhibition [9]: 100%; inhibition [10]: 50%; inhibition [11]: Active; inhibition [12]: Active; inhibition [13]: Active; inhibition [14]: 100%; inhibition (MDA-MB-231): Active; inhibition [15]: Active; inhibition [16]: Active; inhibition [17]: Active
COc1cc(F)ccc1Nc1ncnc2sc(C(=O)N3CCCCC3)c(C)c12 | Active | Non-Toxic | 
COc1cc(F)ccc1Nc1ncnc2sc(C(=O)N3CCOCC3)c(C)c12 | Active | Non-Toxic | 
Cc1c(C(=O)N2CCN(C)CC2)sc2ncnc(Nc3ccc(F)cc3OC(C)C)c12 | Active | Non-Toxic | 
Cc1c(C(=O)N2CCCCC2)sc2ncnc(Nc3ccc(F)cc3OC(C)C)c12 | Active | Non-Toxic | 
COc1cc(F)ccc1Nc1ncnc2sc(C(=O)NCC(C)(C)CN(C)C)c(C)c12 |  | Non-Toxic | 
Cc1c(C(=O)N2CCCC2)sc2ncnc(Nc3ccc(F)cc3OC(C)C)c12 | Active | Non-Toxic | 
Cc1c(C(=O)OCCCO)sc2ncnc(Nc3ccc(F)cc3OC(C)C)c12 | Active | Non-Toxic | 
Cc1c(C(=O)NCCCO)sc2ncnc(Nc3ccc(F)cc3OC(C)C)c12 | Active |  | 
Cc1c(C(=O)NCCc2ccncc2)sc2ncnc(Nc3ccc(F)cc3OC(C)C)c12 | Active | Non-Toxic | inhibition of eIF4E phosphorylation (active/not active) (Mus musculus [2]): inactive
COc1cc(F)ccc1Nc1ncnc2sc(C(=O)N3CCN(C)CC3)c(C)c12 | Active | Non-Toxic | 
COc1cc(F)ccc1Nc1ncnc2sc(C(=O)NCCCN3CCOCC3)c(C)c12 | Active | Non-Toxic | 
COc1cc(F)ccc1Nc1ncnc2sc(C(=O)N3CCCC3)c(C)c12 | Active | Non-Toxic | 
Cc1c(C(=O)NC2CCCCC2)sc2ncnc(Nc3ccc(F)cc3OC(C)C)c12 | Active | Non-Toxic | 
COc1cc(F)ccc1Nc1ncnc2sc(C(=O)NCCc3ccncc3)c(C)c12 | Active | Non-Toxic | 
COc1cc(F)ccc1Nc1ncnc2sc(C(=O)NC3CCCCC3)c(C)c12 | Active | Non-Toxic | 
COc1cc(F)ccc1Nc1ncnc2sc(C(=O)NCCCN3CCCC3)c(C)c12 | Active | Non-Toxic | 
COc1cc(F)ccc1Nc1ncnc2sc(C(=O)NCCCN(C)C)c(C)c12 | inactive |  | 
Cc1c(C(=O)NCCCN2CCOCC2)sc2ncnc(Nc3ccc(F)cc3OC(C)C)c12 | Active | Non-Toxic | inhibition of eIF4E phosphorylation (active/not active) (Mus musculus [2]): inactive
